Laboratory results as given in publication PMC11909274 (Nature Communications, 2025).

Assays:
[1] = tested on: CHP-212-R(mix) and resistant monoclonal sublines R1-R6 (heterozygous USP7 V517F); test: Cell viability assay; conditions: for sensitivity of the resistant cells to other agents: SRB, 3 days exposure (Fig. 1d)
[2] = tested on: c-caspase-3, c-caspase-7, c-PARP, p53, p21, Rad18, DNMT1, UHRF1 in CHP-212 resistant variants; format: cell-based, human; conditions: resistant variants relative to the parent cells, 48 h, Western blotting
Summary of the method: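 CHP-212 parental and resistant cells were treated with test compound, 48 h for caspase-3/-7, cleaved caspases and PARP1, or 24 h for p53, p21, Rad18, DNMT1 and UHRF1. Lysis was in SDS buffer (50 mM Tris-HCl pH 6.8, 2% SDS, 100 mM DTT) with 15 min boiling, followed by SDS-PAGE on 7.5–12.5% gels. Primary antibodies were used at 1:1000 with HRP secondaries. Blots were repeated three times.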

[3] = tested on: LNCaP V517F.KI#1 and V517F.KI#2 cells; test: Cell viability assay; format: cell-based, human; conditions: LNCaP.V517F.KI vs WT
[4] = biological target: USP7_V517F^CD (Homo sapiens, UniProt Q93009, V517F); test: Ub-AMC in vitro enzyme assay; format: biochemical; conditions: 50 nM USP7_V517F^CD, up to 0.5 μM USP7-797 or 1 μM FT671
[5] = biological target: V517F^CD (Homo sapiens, UniProt Q93009, V517F); test: Isothermal titration calorimetry; format: binding; conditions: ITC, compared to the control groups (WT)
[6] = tested on: CHP-212.V517F.KI#1 and CHP-212.V517F.KI#2 cells; test: Cell viability assay; format: cell-based, human; conditions: CHP-212 V517F knock-in vs WT
[7] = biological target: V517Y^CD (Homo sapiens, UniProt Q93009, V517Y); test: Isothermal titration calorimetry; format: binding; conditions: ITC, USP7_V517Y^CD
Summary of the method: (§1)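 His-tagged USP7 catalytic-domain mutants were expressed from pET28 in E. coli BL21(DE3), induced with 0.5 mM IPTG overnight at 17 °C, then purified by Ni–NTA and desalting. Protein was titrated with test compound on a MicroCal PEAQ-ITC at 25 °C, using an initial 0.5 μL injection then 20 injections of 2 μL. Kd came from a single-site binding model fit.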

[8] = tested on: Capan-1.V517F.OE cells; conditions: Capan-1.V517F.OE vs WT.OE
[9] = biological target: V517I^CD (Homo sapiens, UniProt Q93009, V517I); test: Isothermal titration calorimetry; format: binding; conditions: ITC
Summary of the method: as §1

[10] = biological target: V517G^CD (Homo sapiens, UniProt Q93009, V517G); test: Isothermal titration calorimetry; format: binding; conditions: ITC, USP7_V517G^CD
Summary of the method: as §1

[11] = tested on: CHP-212 R(mix) cells; test: Cell cycle distribution by flow cytometry; format: cell-based, human; conditions: 24 h treatment
[12] = biological target: V517A^CD (Homo sapiens, UniProt Q93009, V517A); test: Isothermal titration calorimetry; format: binding; conditions: ITC
Summary of the method: as §1

[13] = tested on: USP4, USP8, USP9X, USP12, USP15, and USP34; conditions: cited from earlier work

V517I^CD, sequence (Q93009 208-560 V517I): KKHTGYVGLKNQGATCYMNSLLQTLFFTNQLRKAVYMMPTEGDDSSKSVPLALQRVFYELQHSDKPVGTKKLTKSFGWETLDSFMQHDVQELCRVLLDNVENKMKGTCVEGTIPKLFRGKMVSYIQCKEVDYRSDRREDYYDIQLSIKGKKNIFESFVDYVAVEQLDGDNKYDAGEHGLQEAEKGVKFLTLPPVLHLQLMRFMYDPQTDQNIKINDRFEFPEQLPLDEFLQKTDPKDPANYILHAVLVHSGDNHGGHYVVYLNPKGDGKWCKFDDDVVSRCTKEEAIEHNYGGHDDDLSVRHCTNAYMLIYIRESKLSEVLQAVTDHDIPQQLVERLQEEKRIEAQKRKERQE
V517A^CD, sequence (Q93009 208-560 V517A): as the sequence (Q93009 208-560 V517I) above, with I310A counted along it
USP7_V517F^CD, sequence (Q93009 208-560 V517F): as the sequence (Q93009 208-560 V517I) above, with I310F counted along it
V517F^CD, sequence (Q93009 208-560 V517F): as the sequence (Q93009 208-560 V517I) above, with I310F counted along it
V517Y^CD, sequence (Q93009 208-560 V517Y): as the sequence (Q93009 208-560 V517I) above, with I310Y counted along it
V517G^CD, sequence (Q93009 208-560 V517G): as the sequence (Q93009 208-560 V517I) above, with I310G counted along it

COc1ncnc(C2CC2)c1-c1ncc2cnn(Cc3ccc(-c4nc(C(F)(F)F)cn4C(C)C)cc3)c2n1 [KSQ4279]
sensitivity of the resistant cells to other agents [1]: maintained sensitivity

CC[C@]1(O)C[C@H]2CN(CCc3c([nH]c4ccccc34)[C@@](C(=O)OC)(c3cc4c(cc3OC)N(C=O)[C@H]3[C@@](O)(C(=O)OC)[C@H](OC(C)=O)[C@]5(CC)C=CCN6CC[C@]43[C@@H]65)C2)C1 [VCR]
sensitivity of the resistant cells to other agents [1]: maintained sensitivity

O=C(C[C@@H](C(F)F)n1ccc(F)n1)N1CCC(O)(Cn2cnc3c(cnn3-c3ccc(F)cc3)c2=O)CC1 [FT671]
activation of apoptosis-related proteins (c-caspase-3, c-caspase-7, c-PARP) [2]: reduced activation | fold reduction in sensitivity / higher IC50 than parental cells ([1]; resistant sublines vs parental CHP-212 cells): 83–213 fold | sensitivity reduction [3]: 121- to 146 fold | inhibition of V517F enzyme activity [4]: failed to inhibit | fold decreased binding affinity of USP7_V517F [5]: 67 fold | sensitivity reduction [6]: 88–106 fold | affinity compared to wild-type USP7 [7]: decreases significantly | fold higher IC50 [8]: 48 fold | affinity compared to wild-type USP7 [9]: remain essentially unchanged | affinity compared to wild-type USP7 [10]: remain essentially unchanged | cell-cycle distribution of resistant variants [11]: not profoundly altered | affinity compared to wild-type USP7 [12]: remain essentially unchanged | response of other USP family members to FT671 [13]: resistant

NS(=O)(=O)OC[C@@H]1C[C@@H](n2ccc3c(N[C@H]4CCc5ccccc54)ncnc32)C[C@@H]1O [MLN4924]
sensitivity of the resistant cells to other agents [1]: maintained sensitivity

COc1cccc2c1C(=O)c1c(O)c3c(c(O)c1C2=O)C[C@@](O)(C(=O)CO)C[C@@H]3O[C@H]1C[C@H](N)[C@H](O)[C@H](C)O1 [Adriamycin]
sensitivity of the resistant cells to other agents [1]: maintained sensitivity

CC(C)C[C@H](NC(=O)[C@H](Cc1ccccc1)NC(=O)c1cnccn1)B(O)O [bortezomib]
sensitivity of the resistant cells to other agents [1]: maintained sensitivity

CC(=O)O[C@H]1C(=O)[C@@]2(C)[C@H]([C@H](OC(=O)c3ccccc3)[C@]3(O)C[C@H](OC(=O)[C@H](O)[C@@H](NC(=O)c4ccccc4)c4ccccc4)C(C)=C1C3(C)C)[C@]1(OC(C)=O)CO[C@@H]1C[C@@H]2O [Taxol]
sensitivity of the resistant cells to other agents [1]: maintained sensitivity
